ChEMBL document CHEMBL1151956, “Sucutiniranes C-F, cassane-type diterpenes from Bowdichia nitida” (J Nat Prod, 2009)
Active and inactive are the calls of the source. The rule behind the calls is not given here.

How the values were obtained:
[1] = tested on: HCT-116; assay: Cytotoxicity against human HCT116 cells at 50 uM after 48 hrs by MTT assay; type: functional, cell-based
[2] = tested on: HL-60; assay: Cytotoxicity against human HL60 cells at 50 uM after 48 hrs by MTT assay; type: functional, cell-based
[3] = tested on: Plasmodium falciparum; assay: Antiplasmodial activity against Plasmodium falciparum 3D7; type: functional, organism-based
[4] = tested on: MCF7; assay: Cytotoxicity against human MCF7 cells at 50 uM after 48 hrs by MTT assay; type: functional, cell-based
[5] = tested on: HCT-116; assay: Cytotoxicity against human HCT116 cells after 48 hrs by MTT assay; type: functional, cell-based; details: HCT-116, 48 h
Outline: (§1)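 Cells seeded in 96-well plates, HL-60 at 1 × 10^4 cells/well and HCT-116 and MCF-7 at 5 × 10^3 cells/well, then preincubated 24 h at 37 °C in humidified 5% CO2. Compounds were added at graded concentrations and incubated for 48 h at 37 °C. MTT (5 mg/mL) was added for 2 h, and formazan was dissolved in 10% SDS/0.01 N HCl. Absorbance was read at 550 and 700 nm. Triplicate wells were used, and IC50 was taken from percent living cells versus controls.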

[6] = tested on: MCF7; assay: Cytotoxicity against human MCF7 cells after 48 hrs by MTT assay; type: functional, cell-based; details: MCF7, 48 h; outline: as §1
[7] = tested on: HL-60; assay: Cytotoxicity against human HL60 cells after 48 hrs by MTT assay; type: functional, cell-based; details: HL-60, 48 h; outline: as §1

Structure (SMILES)	Activity [1]	Activity [2]	Activity [3]	Activity [4]	IC50 [5]	IC50 [6]	IC50 [7]
CC(=O)O[C@H]1Cc2c(cc3occc3c2C)[C@@]2(C)CCCC(C)(C)[C@H]12	inactive	inactive	inactive	inactive			
CC(=O)O[C@H]1[C@H](O)[C@H]2C(C)(C)CCC[C@]2(C)[C@H]2Cc3occc3[C@H](C)[C@H]12 [Sucutinirane F]			inactive		30 µM	18 µM	7.5 µM
CC(=O)O[C@H]1[C@H](O)[C@H]2[C@@H](C)c3ccoc3C[C@@H]2[C@@]2(C)CCCC(C)(C)[C@H]12 [Sucutinirane E]			inactive		36 µM	35 µM	12 µM
CC(=O)O[C@H]1C[C@H]2[C@@H](C)C3=CC(=O)O[C@]3(O)C[C@@H]2[C@@]2(C)CCCC(C)(C)[C@H]12 [SUCUTINIRANE A]							14 µM
CC(=O)O[C@H]1C[C@H]2[C@@H](C)C3=CC(=O)O[C@@H]3C[C@@H]2[C@@]2(C)CCCC(C)(C)[C@H]12 [12-DEOXY-SUCUTINIRANE A]							32 µM
Cc1c2c(cc3occc13)[C@@]1(C)CCCC(C)(C)[C@@H]1C=C2	inactive	inactive	inactive	inactive			
